Measured values from article PMC11865470 (Communications Biology, 2025).

Target: mOtop1 L243A (Mus musculus, UniProt Q80VM9, L243A)
Test: patch-clamp, mOtop1 mutant
Format: cell-based
Details: 10 μM; pH 5.5
Procedure, shortened: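 Alanine-substituted mOtop1 mutants were co-transfected (2.5 μg channel plus 0.5 μg EGFP plasmid, Lipofectamine 2000) into PAC-knockout HEK293T cells. Whole-cell recording 16–24 h after seeding on PLL coverslips. Pipette (mM): 120 Cs-aspartate, 15 CsCl, 2 Mg-ATP, 5 EGTA, 2.4 CaCl2, 10 HEPES, pH 7.3. Bath (mM): 160 NMDG-Cl, 2 CaCl2, 10 MES, pH 5.5, with 10 μM test compound. Response compared with wild-type mOtop1.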

Sequence of mOtop1 L243A (Q80VM9 whole entry L243A): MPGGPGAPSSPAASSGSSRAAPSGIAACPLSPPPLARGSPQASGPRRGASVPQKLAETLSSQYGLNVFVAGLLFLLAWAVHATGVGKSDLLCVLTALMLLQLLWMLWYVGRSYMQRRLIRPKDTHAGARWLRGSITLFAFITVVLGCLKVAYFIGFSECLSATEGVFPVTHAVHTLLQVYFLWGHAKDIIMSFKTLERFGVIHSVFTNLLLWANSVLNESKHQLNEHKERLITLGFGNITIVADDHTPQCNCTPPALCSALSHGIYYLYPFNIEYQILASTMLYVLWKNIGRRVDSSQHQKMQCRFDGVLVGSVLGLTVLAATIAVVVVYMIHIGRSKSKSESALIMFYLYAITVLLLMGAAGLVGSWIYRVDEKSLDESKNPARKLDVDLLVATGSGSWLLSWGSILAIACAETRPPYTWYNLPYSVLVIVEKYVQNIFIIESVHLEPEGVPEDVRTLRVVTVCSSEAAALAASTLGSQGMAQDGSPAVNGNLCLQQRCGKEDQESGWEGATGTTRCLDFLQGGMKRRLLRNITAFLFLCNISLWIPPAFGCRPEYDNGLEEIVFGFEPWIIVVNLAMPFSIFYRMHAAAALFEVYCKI

For `Cc1ccc(C(=O)Nc2ccc3ccccc3c2)o1` [MFaN, 5-methyl-N-2-naphthyl-2-furamide], the “response of mutant to MFaN compared to wild-type mOtop1” value was “significantly enhanced”.
